ChEMBL document CHEMBL4368908 (J Med Chem, 2019)
The source made the active and inactive calls. The rule behind the calls is not given here.

Columns and labels:
[1] = target: T1, Inositol hexakisphosphate kinase 2 (Homo sapiens, UniProt Q9UHH9); assay: Inhibition of human IP6K2 using insP6 as substrate preincubated for 15 mins followed by substrate and measured after 30 mins by TR-FRET assay
T1 sequence (Q9UHH9 whole entry): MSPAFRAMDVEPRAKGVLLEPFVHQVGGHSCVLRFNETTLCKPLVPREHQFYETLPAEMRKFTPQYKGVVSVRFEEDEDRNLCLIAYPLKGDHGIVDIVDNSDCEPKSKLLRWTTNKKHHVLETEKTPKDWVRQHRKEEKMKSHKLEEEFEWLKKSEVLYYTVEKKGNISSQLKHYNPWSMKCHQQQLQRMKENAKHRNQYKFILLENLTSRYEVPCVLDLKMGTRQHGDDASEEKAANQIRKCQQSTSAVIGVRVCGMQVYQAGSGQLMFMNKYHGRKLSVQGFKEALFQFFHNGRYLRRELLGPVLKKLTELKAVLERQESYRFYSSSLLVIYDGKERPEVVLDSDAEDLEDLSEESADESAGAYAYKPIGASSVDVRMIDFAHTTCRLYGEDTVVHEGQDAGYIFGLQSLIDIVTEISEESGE

[2] = target: T2, Inositol polyphosphate multikinase (Homo sapiens, UniProt Q8NFU5); assay: Inhibition of human IPMK using insP3 as substrate preincubated for 15 mins followed by substrate and measured after 30 mins by TR-FRET assay
HCT-116 [3] = assay: Down regulation of insp5 levels in human [3H]-inositol-labelled HCT116 cells at 2.5 uM after 3.5 hrs by HPLC analysis; type: functional, cell-based
In short: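 HCT116 cells labeled with [³H]inositol (20 μCi/ml) were treated for 3.5 h with 2.5 μM flavonoid; compounds were added in DMSO, final 0.1%. Cells were PCA-quenched, and InsPs were extracted and resolved by CarboPac HPLC. Values are versus DMSO controls, n=3–4, by one-way ANOVA (Dunnett).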

[4] = target: T2, Inositol polyphosphate multikinase; assay: Inhibition of IPMK in human [3H]-inositol-labelled HCT116 cells assessed as reduction in insp5 levels at 2.5 uM after 3.5 hrs by HPLC analysis relative to control
In short: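 [3H]inositol-labelled (20 μCi/ml) HCT116 cells exposed 3.5 h to 2.5 μM flavonoid in DMSO (final 0.1%). PCA quench, extraction and CarboPac HPLC of InsP5/InsP6/InsP7, compared with DMSO vehicle control. Means ± SE, n=3–4; Dunnett's one-way ANOVA versus DMSO.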

Homo sapiens = species on record: Homo sapiens; assay: Selectivity ratio of IC50 for human IPMK to IC50 for human IP6K2
In short: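 Recombinant human IPMK (12 nM) or IP6K2 (400 nM) equilibrated 15 min at room temperature with compound (10-point, 0.005–100 μM, 1% DMSO) in 50 mM HEPES pH 7.5, 0.01% Brij-35, 10 mM MgCl₂, 1 mM EGTA. Reaction started with 10 μM ATP plus 10 μM InsP₃ (IPMK) or InsP₆ (IP6K2), run 30 min. ADP detected by Adapta TR-FRET. IC50 from 4-parameter fit.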

[5] = target: T3, Inositol hexakisphosphate kinase 2 (Mus musculus) (UniProt Q80V72); assay: Inhibition of IP6K2 in mouse 3T3-L1 cells assessed as AKT phosphorylation at T308 at 1 uM after 3 hrs by Western blot analysis; type: cell-based
T3 sequence (whole entry): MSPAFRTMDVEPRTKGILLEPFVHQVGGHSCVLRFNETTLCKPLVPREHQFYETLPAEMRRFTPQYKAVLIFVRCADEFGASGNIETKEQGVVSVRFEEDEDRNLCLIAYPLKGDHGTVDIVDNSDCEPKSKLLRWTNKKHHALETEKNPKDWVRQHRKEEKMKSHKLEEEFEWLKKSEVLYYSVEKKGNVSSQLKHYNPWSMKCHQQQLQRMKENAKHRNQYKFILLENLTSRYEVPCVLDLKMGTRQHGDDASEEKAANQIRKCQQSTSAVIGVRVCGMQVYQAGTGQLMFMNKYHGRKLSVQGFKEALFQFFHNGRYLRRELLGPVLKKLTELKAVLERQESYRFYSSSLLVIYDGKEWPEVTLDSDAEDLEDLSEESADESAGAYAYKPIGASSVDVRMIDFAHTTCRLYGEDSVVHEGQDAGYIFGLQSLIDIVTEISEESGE
In short: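 TNP reference treatment: 2-day post-confluent 3T3-L1 preadipocytes given 1 μM TNP in DMSO (final 0.1%) for 3 h. Lysates (20 μg protein) immunoblotted for phospho-AKT T308 and total AKT. pAKT/total AKT ratio normalized to sum of ratios per gel; one-way ANOVA (Dunnett) versus DMSO vehicle.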

[6] = target: RAC-alpha serine/threonine-protein kinase (Homo sapiens) (UniProt P31749); assay: Effect on AKT activity in human HCT116 cells assessed as AKT phosphorylation at T308 residues at 2.5 uM after 3 hrs by Western blot analysis; type: cell-based
In short: (§1)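 Cells (3T3-L1 preadipocytes 2 days post-confluent; HCT116 1 day post-confluent) treated 3 h with 2.5 μM flavonoid in DMSO (final DMSO 0.1%, vehicle control). Lysed in Tris pH 7.4/NaCl/Triton X-100 with protease-phosphatase inhibitors; 20 μg protein by SDS-PAGE and immunoblot for phospho-AKT T308 and total AKT. pAKT/total AKT ratio normalized to sum of ratios per gel; Dunnett's one-way ANOVA versus DMSO.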

HEK293 = assay: Down regulation of insp5 levels in [3H]-inositol-labelled HEK293 cells at 2.5 uM after 3.5 hrs by HPLC analysis; type: functional, cell-based; details: Homo sapiens
In short: (§2)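 HEK293 cells labelled with [3H]inositol (20 μCi/ml), treated 3.5 h with 2.5 μM flavonoid in DMSO (final 0.1%; vehicle controls). PCA-quenched extracts analysed by CarboPac HPLC for InsP5, InsP6, InsP7 relative to DMSO control. Means ± SE, n=3; Dunnett's one-way ANOVA.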

[7] = target: RAC-alpha serine/threonine-protein kinase (Mus musculus) (UniProt P31750); assay: Activation of AKT activity in mouse 3T3-L1 cells assessed as increase in AKT phosphorylation at T308 residues at 2.5 uM after 3 hrs by Western blot analysis; type: cell-based; in short: as §1
[8] = target: T2, Inositol polyphosphate multikinase; assay: Inhibition of IPMK in [3H]-inositol-labelled HEK293 cells assessed as reduction in insp5 levels at 2.5 uM after 3.5 hrs by HPLC analysis relative to control; type: cell-based; in short: as §2
HCT-116 [9] = assay: Down regulation of insp5 levels in human [3H]-inositol-labelled HCT116 cells at 10 uM after 3.5 hrs by HPLC analysis; type: functional, cell-based
In short: (§3)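 HCT116 cells labelled with [3H]inositol at 20 μCi/ml, then treated 3.5 h with 10 μM flavonoid in DMSO (final 0.1%; vehicle controls). Quenched with PCA; extracted [3H]InsP5, InsP6 and InsP7 resolved by CarboPac HPLC and quantified as peak DPM relative to DMSO control.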

[10] = target: T2, Inositol polyphosphate multikinase; assay: Inhibition of IPMK in human [3H]-inositol-labelled HCT116 cells assessed as reduction in insp5 levels at 10 uM after 3.5 hrs by HPLC analysis relative to control; in short: as §3
[11] = target: T2, Inositol polyphosphate multikinase; assay: Inhibition of IPMK in human [3H]-inositol-labelled HCT116 cells assessed as reduction in insp5 levels at 2.5 uM up to 200 mins by HPLC analysis relative to control
In short: (§4)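 Time course: HCT116 cells prelabelled with [3H]inositol (20 μCi/ml) and treated with 2.5 μM flavonoid in DMSO (final 0.1%) for the indicated times. InsP5, InsP6 and InsP7 measured by CarboPac HPLC after PCA quench and extraction. Means ± SE, n=3–4.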

HCT-116 [12] = assay: Down regulation of insp5 levels in human [3H]-inositol-labelled HCT116 cells at 2.5 uM up to 200 mins by HPLC analysis; type: functional, cell-based; in short: as §4
[13] = target: RAC-alpha serine/threonine-protein kinase (Mus musculus) (UniProt P31750); assay: Activation of AKT activity in mouse 3T3-L1 cells assessed as increase in AKT phosphorylation at T308 residues at 10 uM after 3 hrs by Western blot analysis; type: cell-based
[14] = target: RAC-alpha serine/threonine-protein kinase (Homo sapiens) (UniProt P31749); assay: Effect on AKT activity in human HCT116 cells assessed as AKT phosphorylation at T308 residues at 10 uM after 3 hrs by Western blot analysis; type: cell-based

Sequence of RAC-alpha serine/threonine-protein kinase (Homo sapiens) (P31749 whole entry): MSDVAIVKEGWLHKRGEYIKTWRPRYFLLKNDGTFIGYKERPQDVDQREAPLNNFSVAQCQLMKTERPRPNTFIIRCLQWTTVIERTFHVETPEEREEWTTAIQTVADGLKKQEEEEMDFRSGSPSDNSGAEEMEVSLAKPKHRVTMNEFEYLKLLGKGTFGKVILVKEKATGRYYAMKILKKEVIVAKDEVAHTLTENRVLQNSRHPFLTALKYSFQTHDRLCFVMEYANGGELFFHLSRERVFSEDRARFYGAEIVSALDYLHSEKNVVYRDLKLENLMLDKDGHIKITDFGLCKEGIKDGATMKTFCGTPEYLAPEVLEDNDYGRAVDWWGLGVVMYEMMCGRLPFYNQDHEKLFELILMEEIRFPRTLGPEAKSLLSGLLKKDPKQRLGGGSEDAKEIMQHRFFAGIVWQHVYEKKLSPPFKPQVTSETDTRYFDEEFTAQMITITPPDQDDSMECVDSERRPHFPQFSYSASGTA
T2 sequence (Q8NFU5 whole entry): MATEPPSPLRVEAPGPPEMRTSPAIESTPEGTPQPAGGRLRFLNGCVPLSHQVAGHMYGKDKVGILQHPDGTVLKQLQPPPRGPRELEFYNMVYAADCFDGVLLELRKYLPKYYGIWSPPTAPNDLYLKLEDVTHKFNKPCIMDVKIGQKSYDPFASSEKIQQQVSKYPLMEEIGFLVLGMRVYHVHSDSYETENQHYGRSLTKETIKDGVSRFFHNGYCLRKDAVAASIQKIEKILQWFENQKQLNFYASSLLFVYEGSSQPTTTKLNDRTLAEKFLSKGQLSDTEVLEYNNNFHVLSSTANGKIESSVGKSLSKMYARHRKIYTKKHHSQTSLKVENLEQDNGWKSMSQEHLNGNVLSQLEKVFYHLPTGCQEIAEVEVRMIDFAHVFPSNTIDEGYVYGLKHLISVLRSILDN
Sequence of RAC-alpha serine/threonine-protein kinase (Mus musculus) (P31750 whole entry): as the sequence (P31749 whole entry) above, with S2N, A50S, T100A, K112R, E117T, K389T, G410N, H415D counted along it

| SMILES | IC50 [1] [µM] | IC50 [2] [µM] | inhibition (HCT-116 [3]) | inhibition [4] | Ratio IC50 (Homo sapiens) | also measured |
| --- | --- | --- | --- | --- | --- | --- |
| COc1cc(-c2oc3cc(O)cc(O)c3c(=O)c2O)ccc1O [ISORHAMNETIN] | 0.5 | 2.2 | inactive | inactive | 4.4 |  |
| COc1cc(O)c2c(=O)c(O)c(-c3ccc(O)c(O)c3)oc2c1 [RHAMNETIN] | 1.8 | 14 | inactive | inactive | > 7.8 |  |
| O=C1C[C@@H](c2ccc(O)c(O)c2)Oc2cc(O)cc(O)c21 [ERIODICTYOL] | 25.3 | > 30 |  |  | > 1.2 |  |
| O=c1cc(-c2ccc(O)c(O)c2)oc2cccc(O)c12 | 8 | > 30 |  |  | > 3.8 |  |
| O=c1cc(-c2ccc(O)cc2)oc2cc(O)cc(O)c12 [APIGENIN] | 7.1 | 29 |  |  | 4.1 |  |
| COc1ccc(-c2cc(=O)c3c(O)cc(O)cc3o2)cc1 [ACACETIN] | 5.7 | > 30 |  |  | > 5.3 |  |
| O=c1cc(-c2ccc(O)c(O)c2)oc2cc(O)cc(O)c12 [LUTEOLIN] | 1.3 | 5.5 | inactive | inactive | 4.2 | inhibition [5]: Active; Activity [6]: inactive; inhibition (HEK293): inactive; Activity [7]: Active; inhibition [8]: inactive |
| O=c1cc(-c2ccc(O)c(O)c2)oc2ccccc12 | 11.4 | > 30 |  |  | > 2.6 |  |
| O=C1C[C@@H](c2ccc(O)cc2)Oc2cc(O)cc(O)c21 [NARINGENIN] | > 30 | > 30 |  |  |  |  |
| O=c1cc(-c2ccc(O)cc2)oc2ccc(O)cc12 | 12.9 | > 30 |  |  | > 2.3 |  |
| O=c1c(O)c(-c2ccc(O)cc2)oc2cc(O)cc(O)c12 [KAEMPFEROL] | 2.5 | 4.4 | inactive | inactive | 1.8 |  |
| COc1ccc(-c2cc(=O)c3c(O)cc(O)cc3o2)cc1O |  |  | inactive | inactive |  | inhibition [5]: Active; inhibition (HCT-116 [9]): inactive; inhibition [10]: inactive; Activity [6]: inactive; inhibition (HEK293): inactive; Activity [7]: Active; inhibition [8]: inactive; inhibition [11]: inactive |
| O=c1c(O)c(-c2ccc(O)c(O)c2)oc2cc(O)cc(O)c12 [QUERCETIN] |  | 2.3 | inactive | inactive |  | inhibition [5]: Active; inhibition (HCT-116 [9]): inactive; inhibition (HCT-116 [12]): inactive; inhibition [10]: 25%; Activity [6]: inactive; inhibition (HEK293): inactive; Activity [7]: Active; inhibition [8]: inactive; inhibition [11]: inactive |
| O=[N+]([O-])c1ccc(CNc2nc(NCc3cccc(C(F)(F)F)c3)nc3[nH]cnc23)cc1 |  |  |  |  |  | Activity [13]: Active; Activity [14]: inactive |
| O=c1cc(-c2ccc(O)cc2)oc2cc(O)ccc12 | 18.3 | > 30 |  |  | > 1.6 |  |
| O=c1c(O)c(-c2cc(O)c(O)c(O)c2)oc2cc(O)cc(O)c12 [MYRICETIN] | 0.7 | 1.1 | inactive | inactive |  |  |
| O=c1cc(-c2ccc(O)cc2)oc2cccc(O)c12 | > 30 | > 30 |  |  |  |  |
| COc1cc(O)c2c(=O)cc(-c3ccc(O)cc3)oc2c1 [GENKWANIN] | 24 | > 30 |  |  | > 1.3 |  |
